Reference: ChEMBL document CHEMBL3421564, “Synthesis and biological evaluation of indolyl-pyridinyl-propenones having either methuosis or microtubule disruption activity” (2015)
Active and inactive are the calls of the source. The rule behind the calls is not given here.

Legend:
Tubulin (Homo sapiens) [1] = target: T1, Tubulin (Homo sapiens) (UniProt P68371+Q9H4B7+P0DPH7+P68366+Q13509+Q71U36+P04350+Q3ZCM7+P07437+P68363+Q9BQE3+Q6PEY2+Q13885+Q9BVA1+Q9BUF5); assay: Inhibition of tubulin polymerization in human U251 cells at 0.1 uM after 4 hrs by immunoblot analysis; assay type: cell-based; details: U-251
How it was run: (§1)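 Seeded at 1.4 × 10^6 cells per 10 cm dish and treated one day later for 4 h, DMSO control. Cells scraped into 37 °C lysis buffer (100 mM PIPES pH 6.9, 5 mM MgCl2, 1 mM EGTA, 30% glycerol, detergents, 2 mM GTP, protease inhibitors) and spun at 100000g for 1 h at 37 °C. Pellet (polymer) and supernatant tubulin measured by anti-α-tubulin immunoblot with chemiluminescence. Polymer fraction expressed as % of DMSO control; mean ± S.D. of three experiments, two-tailed t test.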

U-251 [2] = assay: Induction of methuosis in human U251 cells assessed as small cytoplasmic vacuolization and extensive blebbing of the plasma membrane at 2.5 uM after 4 hrs by phase contrast microscopy
U-251 [3] = assay: Growth inhibition of human U251 cells at 10 uM after 24 hrs sulphorhodomine B colorimetric assay; assay type: functional, cell-based
Tubulin (Homo sapiens) [4] = target: T1, Tubulin (Homo sapiens); assay: Inhibition of tubulin polymerization in human U251 cells at 3 uM after 4 hrs by immunoblot analysis; assay type: cell-based; details: U-251; how it was run: as §1
U-251 [5] = assay: Induction of methuosis in human U251 cells assessed as cytoplasmic vacuolization at 2.5 uM up to 48 hrs by phase contrast microscopy; assay type: functional, cell-based
How it was run: (§2)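 Live U251 cells seeded at 10^5 per 35 mm dish; fresh medium with compound added after 1 day, DMSO vehicle control. Phase-contrast images taken at set intervals after drug addition (4 h to 48 h). Vacuolization, blebbing, rounding and detachment scored by eye.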

U-251 [6] = assay: Induction of methuosis in human U251 cells assessed as cytoplasmic vacuolization at 2.5 uM within 4 hrs by phase contrast microscopy; assay type: functional, cell-based; how it was run: as §2

Structure (SMILES)	inhibition (Tubulin (Homo sapiens) [1])	growth inhibition (GI) (U-251 [3])	inhibition (Tubulin (Homo sapiens) [4])	also measured
COc1ccc2[nH]c(C)c(/C=C/C(=O)c3ccncc3)c2c1	inactive	–	–	–
COc1ccc2[nH]c(C(=O)O)c(/C=C/C(=O)c3ccncc3)c2c1	–	inactive	–	Activity (U-251 [2]): Active
CCCOC(=O)c1[nH]c2ccc(OC)cc2c1/C=C/C(=O)c1ccncc1	inactive	–	Active	–
CCCOc1ccc2[nH]c(C)c(/C=C/C(=O)c3ccncc3)c2c1	inactive	–	–	–
CCCCOc1ccc2[nH]c(C)c(/C=C/C(=O)c3ccncc3)c2c1	–	inactive	–	Activity (U-251 [5]): Active
NCc1ccc2[nH]cc(/C=C/C(=O)c3ccncc3)c2c1	–	inactive	–	Activity (U-251 [5]): inactive
Cc1[nH]c2ccc(N)cc2c1/C=C/C(=O)c1ccncc1	–	inactive	–	Activity (U-251 [6]): inactive
COc1ccc2[nH]c(C(F)(F)F)c(/C=C/C(=O)c3ccncc3)c2c1	inactive	–	Active	–
CCOC(=O)c1[nH]c2ccc(OC)cc2c1/C=C/C(=O)c1ccncc1	inactive	–	Active	–
